Experimental data from different studies.
Each line is one published result; the experiments were not run side by side.

O=C(NCCN1CCCC1)c1cc(-c2ccc(CN3CCOCC3)cc2)nc2ccc(F)cc12
Cmax (male beagle dog, blood; oral, 3 mg/kg): 27 ng/mL

CC(C)(Nc1nc(-c2ccccn2)nc2ccccc12)c1ccccn1
C0 (female BALB/c mouse, plasma; intravenous, 1 mg/kg): 1800 ng/mL

CC(C)Oc1c(NC(=O)c2ccc(NC(=O)[C@H](CC(N)=O)NC(=O)c3ccc(NC(=O)c4ccc(C#N)cc4)cc3)cc2)ccc(C(=O)Nc2ccc(C(=O)O)cc2)c1O
CL/F (male CD-1 mouse, plasma; subcutaneous, 5 mg/kg, single dose): 163 mL/min/kg

COc1cc(OC)c2nccc(N3CCc4c(cc(Cn5ccnc5)cc4-c4cn(C)nc4C(F)(F)F)C3=O)c2c1
C0 (male CD-1 mouse, plasma; intravenous, 3 mg/kg): 1600 ng/mL

C=CC(=O)N1CC2CC(n3nc(-c4ccc(C(=O)Nc5ccccn5)cc4)c4c(N)ncnc43)CC2C1 (stereo not shown)
Tmax (male Wistar rat, plasma; oral, 100 mg/kg): 4 h

CC[C@H](C)[C@@H]1NC(=O)[C@@](C)(NC(=O)[C@H](CCCNC(=N)N)NC(=O)[C@H](CC(C)C)NC(=O)[C@@H](NC(=O)[C@H](CCC(N)=O)NC(=O)[C@H](CC(C)C)NC(C)=O)[C@@H](C)O)CCCC=CCCC[C@@](C)(C(=O)N[C@@H](CC(C)C)C(=O)N[C@@H](Cc2ccc3ccccc3c2)C(N)=O)NC(=O)[C@H](CCCNC(=N)N)NC(=O)[C@H](CCC(N)=O)NC1=O
clearance (male BALB/c mouse, plasma; intravenous, 10 mg/kg): 0.713 mL/min/kg

COCc1nn(Cc2ccc(Cn3ccccc3=O)cc2)cc1C(=O)NCc1c(F)ccc(OC)c1F
Cmax (male beagle dog, plasma; oral, 1 mg/kg): 163 ng/mL

CCc1cc(C(=O)NC)c2nccc(N3CCc4c(cc(Cn5ccnc5)cc4-c4cn(C)nc4C(F)(F)F)C3=O)c2c1
C0 (male CD-1 mouse, plasma; intravenous, 3 mg/kg): 7560 ng/mL

CC[C@@H]1CN(C(=O)NCC(F)(F)F)C[C@@H]1c1cnc2cnc3[nH]ccc3n12
Cmax (beagle dog, plasma; oral, 1 mg/kg, single dose): 89.4 ng/mL

C[C@@H]1[C@H](O)[C@@H](C)/C=C/C=C/C=C/C=C/C=C/C=C/C=C/[C@H](O[C@@H]2O[C@H](C)[C@@H](O)[C@H](N)[C@@H]2O)C[C@@H]2O[C@](O)(C[C@@H](O)C[C@@H](O)[C@H](O)CC[C@@H](O)C[C@@H](O)CC(=O)O[C@H]1C)C[C@H](O)[C@H]2C(=O)O
haemolysis (haemolysis; rabbit; 64 µg/mL, 1 h): 100%

Oc1c(-n2ccnn2)cnn1-c1cc(N2CCOCC2)ncn1
clearance (female dog, blood; intravenous, 3 mg/kg): 18.3 mL/min/kg

CC(C)(C)c1ccc(O)c(CN(Cc2cc(C(C)(C)C)ccc2O)C2CCC(NC(N)=O)CC2)c1 (stereo not shown)
clearance (male C57BL/6 mouse, plasma; intraperitoneal, 25 mg/kg, single dose): 26.7 mL/min/kg

COc1ccc2nccc(N3CCc4c(cc(Cn5ccnc5)cc4-c4cn(C)nc4C(F)(F)F)C3=O)c2c1
C0 (male CD-1 mouse, plasma; intravenous, 3 mg/kg): 3430 ng/mL

COc1cc2c3c(n(CCCN4CCOCC4)c(=O)c2cc1OC)-c1cc2c(cc1C3=O)OCO2
Cmax (male beagle dog, plasma; intravenous, 100 mg/m², infusion): 461 ng/mL

COCc1nn(Cc2ccc(Cn3ccccc3=O)cc2)cc1C(=O)NCc1nccc(OC)c1F
Cmax (male beagle dog, plasma; oral, 1 mg/kg): 284 ng/mL

CCn1c(=O)c(-c2cc(NC(=O)Nc3ccccc3)c(F)cc2Br)cc2cnc(NC)cc21
CL/F (beagle dog, plasma; oral, 5 mg/kg, single dose): 21 mL/min/kg
